Compound activity deposited in PubChem by several laboratories.
SR-BI DiI-HDL act: activators of SR-BI mediated DiI-HDL uptake, primary screen, ldlA[mSR-BI] CHO cells, DiI fluorescence; actives 0.096% (n = 320,000); activation, % at 12.5 µM; 3 h; 100 = double the neutral-control signal;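 active means mean replicate activation of at least 60% and every replicate at or above 60%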
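Test system: SR-BI-overexpressing, LDLR-lacking CHO cells. Measured by: DiI fluorescence, bottom read. Medium: Ham's F12 with 0.5% BSA, HEPES 25 mM, pH 7.4. Timing: 3 h uptake period with compound, 37 °C.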
GRK2 inh: compounds blocking aptamer binding on GRK2 – biochemical, human GRK2, bead flow cytometry, HTS, primary screen. FAM-aptamer displacement from GRK2. actives 0.59% (n = 330,000). inhibition of aptamer binding, % at 10 µM. Beta-adrenergic receptor kinase 1 (Homo sapiens), P25098;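 active means inhibition of aptamer binding above 40%, roughly 3 SD of noise, on plates passing a quality check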;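 further: median bead fluorescence of bound FAM aptamer so fluorescent compounds give negative values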
SR-BI HDL uptake: inhibitors of SR-BI mediated HDL lipid uptake, primary screen, ldlA[mSR-BI] cells, fluorescence, single point; Scavenger receptor class B member 1 (Mus musculus), Q61009; ldlA[mSR-BI] CHO cells, DiI-HDL uptake fluorescence, 3 h; inhibition, % at 12.5 µM; actives 0.96% (n = 320,000); AID 488896, 2010;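 active means mean replicate inhibition of at least 70% and a set share of replicates each scoring 70 or more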
Rin1 Abl inh: inhibitors of Rin1-Abl protein binding, primary screen, biochemical, TR-FRET; Tyrosine-protein kinase ABL1 (Homo sapiens) + Ras and Rab interactor 1 (Homo sapiens), …; inhibition, % at 7.35 µM; actives 0.4% (n = 360,000); AID 588664, 2011; in the data active means inhibition above about 5%, passing the limit was not always enough
GRK2 CP1: GRK2 aptamer-displacing inhibitors, retest, confirmation, biochemical, cherry pick 1, bead flow cytometry | shares compounds with GRK2 inh | bead-bound GRK2, FAM-aptamer displacement | aptamer displacement, % at 10 µM | actives 4% (n = 2,000) | AID 504451, 2011;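 active means aptamer displacement above 40%, near three times the noise of non-fluorescent compounds, on plates passing quality checks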;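 further: negative values mostly reflect intrinsic compound fluorescence rather than true enhancement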
Aptamer quench SP: counter-screen for GRK2 aptamer inhibitors: fluorescent aptamer quenchers; Carboxyfluorescein RNA aptamer on beads, flow cytometry quenching; active compounds read low; 2,000 tested, under 10 active; fluorescence response (% of DMSO), % at 10 µM; shares compounds with GRK2 inh;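 active means compounds that quench the bead-bound fluorescent RNA probe, cutting fluorescence to under half of the solvent control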;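 further: counterscreen run without GRK2 so only probe quenching by compound is measured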
GRK2 confirm 2: GRK2 aptamer-displacing inhibitors, hit retest, confirmation, biochemical, cherry pick 2, bead flow cytometry | shares compounds with GRK2 inh | bead-bound GRK2, FAM-aptamer displacement | inhibition of aptamer binding, % at 10 µM | 360 tested, under 10 active;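 active means inhibition of aptamer binding above 40%, about triple the noise seen with nonglowing compounds, on plates passing quality control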;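 further: negative values mostly come from compounds that fluoresce themselves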
FAM quench SP: quenches fluorescent RNA aptamer, GRK2 hit artifact | shares compounds with GRK2 inh | carboxyfluorescein RNA aptamer beads, flow cytometry quenching; active compounds read low | fluorescence response vs DMSO, % at 10 µM | 360 tested, under 10 active | AID 588494;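 active means response vs DMSO under 50%, meaning signal dropped by over half, treated as fluorescence quencher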;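 further: labelled aptamer on streptavidin beads without GRK2 as a quench counter-screen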
Hits are given with their value; n = inactive; x = no result given. A selection: hits, their analogues and other compounds. The true share with any hit is near 1.9%.

SMILES	SR-BI DiI-HDL act	GRK2 inh	SR-BI HDL uptake	Rin1 Abl inh	GRK2 CP1	Aptamer quench SP	others
O=c1c(=Nc2ccccc2O)c(=O)c2ccccc12	n	70	n	n	n	n
CC(C)(C)Cc1c(-c2ccc(F)cc2)nc2ccc(Cl)cn12	x	x	x	n	x	x
COCCn1c(=S)[nH]c2cc(C(=O)N3CCN(Cc4ccc5c(c4)OCO5)CC3)ccc2c1=O	n	45.0	n	n	n	n
CN(Cc1ccccc1)Cc1c(O)ccc2ccccc12	n	n	n	n	x	x
Cc1cccc(C)c1NC(=O)CN1C(=O)CCSc2ccc(S(=O)(=O)N3CCCC3)cc21	n	42	n	n	n	n
